Source: PubChem BioAssay
rRNA inh HTS – reduced GFP signal of wild-type E. coli, primary screen, bacterial rRNA inhibitor project, GFP/RFP fluorescence, OD600, single point; E. coli WT GFP vs humanized-ribosome RFP mutants, 24 h; stronger effect = lower value; DMSO median 0, no signal -100; GFP signal change (wild-type ribosome), % (no concentration beside the values); actives 1.6% (n = 350,000); AID 720706, 2013;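 active = significant combined selectivity score with lowered wild-type GFP, culture density cut under 30%, mutant RFP and density less affected; inactive = any of these conditions unmet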
FGF22 binding – binders of human FGF22 protein, primary screen, FGF22 synaptogenesis inhibitor project, biophysical, thermal shift, single point; Fibroblast growth factor 22 (Homo sapiens), Q9HCT0; recombinant FGF22 thermal shift, SYPRO orange fluorescence; percent of sucrose octasulfate shift, DMSO zero; activity (Tm shift, normalised), % at 9.99 µM; actives 1.5% (n = 340,000);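 active = mean Tm shift, scaled 0 neutral to 100 positive control, at about 1.3% or above, every replicate too, limit read from the data; inconclusive = no clear call, values can overlap the other calls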
Cneo AK release – Cryptococcus neoformans cell lysis inducers, primary screen, AK release luminescence, single concentration; lysis activity, % at 15 µM; AID 651654, 2012; actives 0.2% (n = 360,000); C. neoformans lysis, adenylate kinase release luminescence, 4 h; normalised: neutral wells 0, clomiphene wells 100;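 active = mean lysis activity across replicates of at least 80%, whatever share of replicates individually reach that level; inactive = mean lysis activity below 80%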
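Material – Cryptococcus neoformans yeast cells · Quantity – 5 × 10^6 yeast cells/mL · Buffer or medium – YPD medium · Compound – single dose · Timing – 4 h static compound exposure, 37 °C, read 1 h post-reagent · Signal – adenylate kinase release luminescence · Read-out basis – lysis from increased AK signal · Benchmarks – Clomiphene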
ERAP1 HTS inh – human ERAP1 aminopeptidase inhibitors, primary screen, biochemical, single point, plate reader. Endoplasmic reticulum aminopeptidase 1 (Homo sapiens), Q9NZ08. recombinant ERAP1, Leu-AMC fluorescence, 60 min. inhibition, % at 10.7 µM. actives 0.15% (n = 340,000). AID 652197, 2013;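 active = mean replicate inhibition of at least 30%, or all replicates individually reaching that 30% level; inactive = mean below 30% and not every replicate reaching it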;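 also: 0% = neutral control wells and 100% = L-leucinethiol positive control wells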
Env fusion inh – inhibitors of HIV-1 Env-driven cell-cell fusion, primary screen, HeLa-JRFL effector, CEM21 target cells, luciferase; inhibition, % at 12.3 µM; actives 1.1% (n = 360,000);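 active = mean replicate inhibition score of at least 50 and every replicate individually at or above 50; inconclusive = only one of the two criteria met; inactive = mean below 50 and not all replicates reaching 50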;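 also: 0% = plate neutral controls and 100% = maraviroc near 300 nM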
PGC1a acetyl inh – inhibitors of PGC1a acetylation signal, primary screen, cell-based, U2OS, AlphaScreen, inhibitor mode. AlphaScreen anti-acetyl-lysine; with virally co-expressed GCN5 acetyltransferase. inhibition, % at 15.6 µM. actives 0.17% (n = 350,000). AID 651687, 2012;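 active = every replicate shows inhibition of at least 40%; inconclusive = mean inhibition at least 40% but some replicate below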;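 also: 0% = neutral control wells and 100% = positive control wells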
HepG2 tox – cytotoxicity in HepG2 cells, dose response, cytotoxicity control, cell-based, CellTiter-Glo luminescence, cherry-pick, set 4; activity change, negative = cytotoxicity, unspecified at 26 µM; HepG2 viability, ATP luminescence, 72 h; shares compounds with rRNA inh HTS; 30 tested, under 10 active;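 active = compounds whose fitted half-maximal signal-loss concentration is at most twice their highest valid dose; inconclusive = flat curve with 30 to 70% signal loss, or poor fit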
AID977621 – growth inhibition of wild-type GFP E. coli, dose response, H69 mutant RFP, cherry-pick; shares compounds with rRNA inh HTS; E. coli wild-type GFP strain growth, fluorescence, 24 h; activity change, negative = inhibition at 50 µM; 1,900 tested, under 10 active; AID 977621, 2014;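 active = Wild-type ribosome reporter drop at least double the humanized mutant ribosome reporter drop, growth loss under a set limit; inconclusive = no clear call, values can overlap the other calls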;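 also: wild-type GFP and H69 mutant RFP strains grown together 50/50 in each well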
AID977628 – E. coli growth inhibition, wild-type GFP versus h24 humanized RFP strain, dose response, h24 mutant RFP vs wild-type GFP, cherry-pick | activity change, negative = inhibition at 50 µM | AID 977628, 2014 | shares compounds with rRNA inh HTS | 1,900 tested, under 10 active | E. coli WT GFP strain growth, fluorescence, 24 h;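 active = compound lowering the normal-ribosome reporter at least twice as much as the humanized-ribosome reporter, growth loss under a set limit; inconclusive = no clear call, values can overlap the other calls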;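 also: wild-type GFP and h24 humanized RFP strains co-cultured 1 to 1 per well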
* marks the source's active call; other numbers are inactive results; ? = inconclusive; . = no result shown; ! = not active in a repeat; [ ] = another dose, or the depositor's remark. Only some compounds are listed: those with a hit (about 3.5% of all), similar ones and a draw of the others.

SMILES	rRNA inh HTS	FGF22 binding	Cneo AK release	ERAP1 HTS inh	Env fusion inh	PGC1a acetyl inh	AID977621	AID977628	others
CCc1cc(C(=O)N2CCCC(C(=O)c3cccc4ccccc34)C2)n(C)n1 (stereo unspecified)	-26*	0	.	1	46	.	-6.8	.
O=C(Nc1ccc(Br)cc1)c1cccnc1N1CCCCC1	-34*	0	2	-1	.	-29	-4.4	-7.9
Cc1c(N=N/C(C(=O)Nc2ccccc2)=C(/O)c2ccccc2)c(=O)n(-c2ccccc2)n1C	-3	0	.	1	14	17	.	.
CC1(C)CC(N2CCCC2)=CC(=[N+]2CCCCC2)C1	-2	0	-6	15	46	.	.	.
O=C(O)c1cccnc1SCc1ccccc1Cl	-22*	0	0	-8	-5	.	-9.8	.
O=C(Nc1ccn(CCCNCCCN2CCCC2=O)c(=O)n1)OCc1ccccc1	19	0	7	.	-9	7	.	.
O=C(Nc1nc2ccccc2s1)Nc1ccc(F)cc1F	20	0	-1	-2	-89	.	.	.
CC(C)CNC(=O)c1cccc(NC(=O)C(C)Oc2ccccc2)c1 (stereo unspecified)	-24*	42	.	0	-12	5	-16	-12
Cc1cc(C)n2nc(SCc3nnc(SCc4ccccc4C)s3)nc2n1	-13	0	2	-2	.	2	.	.
CC(C)(C)c1ccc(-c2noc(CCC(=O)NCc3ccco3)n2)cc1	-24*	0	.	0	34	.	-5.1	?
Cc1ccsc1C(=O)Nc1n[nH]c(C(F)(F)F)n1	7	0	-4	.	20	0	.	.
Cc1cccc(NC(=O)CN(C)S(=O)(=O)c2cnc[nH]2)c1C	11	0	0	15	18	.	.	.
COCCN(C(=O)CSc1ncccn1)c1c(N)n(Cc2ccccc2)c(=O)[nH]c1=O	8	0	-1	1	.	.	.	.
O=C(Nc1cc(S(=O)(=O)N2CCOCC2)ccc1N1CCOCC1)c1ccc([N+](=O)[O-])s1	-18*	0	0	4	-5	6	?	-1.9
O=C(Oc1ccccc1N1C(=O)C2CCCCC2C1=O)c1ccccc1F (stereo unspecified)	.	.	0	.	-16	2	.	.
Cc1cc(-c2ccc(C)c(S(=O)(=O)Nc3cccc(CN4CCCC4)c3)c2)on1	-7	0	14	2	-12	.	.	.
Cn1cc(CN2CCCC(C(=O)Nc3cccc(-c4cc5ccccc5[nH]4)c3)C2)cn1 (stereo unspecified)	-33*	0	2	1	-11	.	1.4	-8.1
O=C(O)c1cc([N+](=O)[O-])ccc1NCc1ccccc1	-25*	0	.	3	13	.	.	.	HepG2 tox=13
Cc1ccc(CNCC(O)c2ccccc2)s1 (stereo unspecified)	16	0	-1	-1	9	-10	.	.
Cc1ccc(S(=O)(=O)N2[C@@H](c3ccccc3)C(C(=O)O)=CC[C@H]2c2cccs2)cc1	-36	0	0	5	12	.	.	.
Cc1ccc(N2C(=S)NC3c4cc(Cl)ccc4OC2(C)C3C(=O)N(C)C)cc1 (stereo unspecified)	-22*	0	4	0	8	3	-13	?
[O-][n+]1ccccc1/C=C/c1ccccc1	-26*	0	.	-1	-3	12	-11	?
COc1ccc(OC(C)C(=O)Nc2cccc(F)c2)cc1 (stereo unspecified)	-23*	0	.	-1	13	29	-1.8	?
CCOC(=O)c1cnc2c(c(C)nn2C)c1Oc1ccc(OC)cc1	-14*	0	4	-2	-4	5	3.8	-8.2
Clc1ccc(-n2nnnc2SCc2cn3ccccc3n2)cc1	.	.	1	.	.	-5	.	.
SMILES	rRNA inh HTS	FGF22 binding	Cneo AK release	ERAP1 HTS inh	Env fusion inh	PGC1a acetyl inh	AID977621	AID977628	others
CCCCCOC(=O)Nc1nnc(CCC)s1	1	.	3	-1	-41	.	.	.
COc1ccc(NC(=O)c2nc[nH]c2C(=O)N(C)Cc2ccccc2)cc1	-19*	0	-1	-2	9	2	?	.
CC(=O)Nc1ccc(-c2ccnc3c2CC(C)(C(=O)Nc2ccc4c(c2)OCO4)O3)cc1 (stereo unspecified)	-23*	-1	-1	-2	-82	-10	-12	.
C=CCN(c1ccccc1)S(=O)(=O)c1ccc(Cl)c(C(=O)OCC(=O)NCCCN2CCCC2=O)c1	-23*	0	-7	-3	1	2	1.1	.
Cc1ccc(NCC(=O)c2ccc(C)cc2)cc1	-18*	0	2	3	-30	3	-10	-2.9
COc1ccc(C(=O)Nc2cccc3ccccc23)cc1	-19*	0	1	0	-5	.	-11	-12
COc1ccc(N2CCN(C(=O)COC(=O)Cc3c(F)cccc3Cl)CC2)cc1	-9	1	0	-2	.	.	.	.
C[C@H]1CN([C@@H](C)CO)C(=O)Cc2cc(NC(=O)CCCCCC(=O)Nc3ccccc3N)ccc2O[C@@H]1CN(C)Cc1ccc2c(c1)OCO2	-6	0	1	0	31[16.7 µM]	5	.	.
Cc1c(CCOC(=O)C23CC4CC(CC(C4)C2)C3)sc[n+]1Cc1ccccc1	-27*	0	1	-2	4	.	-1.9	2.8
O=C(O)CCCc1ccc2ccc3cccc4ccc1c2c34	-10	-1	-6	3	-10	-5	.	.
O=C(Nc1ccc(Cl)c(Cl)c1)c1ccc(Cl)c(Cl)c1	-17*	0	-1	1	-22	.	-17	-6.6
CC(C)n1nnnc1SCC(=O)c1c(N)n(C2CC2)c(=O)[nH]c1=O	2	0	1	3	.	4	.	.
O=C1c2cccc(OCC(=O)N3CCCc4ccccc43)c2CCN1Cc1cccnc1	-26*	0	.	3	23	6	-12	.
CC(=O)Oc1ccc(N(c2ccccc2)S(=O)(=O)c2ccc(C)cc2)cc1	-24*	0	1	2	14	-14	.	-5
O=C(COc1ncnc2sccc12)N1CCN(c2ccccc2)CC1	2	0	-3	-1	-35	-2	.	.
